Published values gathered from unrelated publications.
Lines come from different studies, so protocols differ.
Target: Beta-2 adrenergic receptor (ADRB2, Homo sapiens, UniProt P07550)
Tested at: 10 µM

| SMILES | test | inhibition [%] |
| --- | --- | --- |
| CC(=O)N1CCC(c2ccc(C(=O)NC3=NCCN3)cc2C(F)(F)F)CC1 | ligand displacement | -14.2 |
| N#Cc1cc(Cn2c(N3CCCC3)nc3ccccc32)ccc1F | ligand displacement | 0 |
| Oc1cccc(Nc2nc(-c3ccc(F)cc3F)cs2)c1 | cell-free assay | 4 |
| O=C(Nc1ccc(S(=O)(=O)N2CCC(Cl)CC2)cc1)c1ccc([N+](=O)[O-])o1 | ligand displacement, radioligand | 17 |
| Ic1cccc2cnccc12 | ligand displacement, radioligand | 0 |
| CCCNc1nc2ccccc2n1Cc1ccc(Cl)cc1 | ligand displacement | -10.2 |
| O=C1N=C(N2CCCCN2)S/C1=C\c1ccc(F)cc1O | ligand displacement, radioligand | < 10 |
| O=C(c1ccc(F)cc1)N(Cc1ccccc1)C1CCCCC1 | cell-free assay | 7 |
| CN1CCN(c2ccnc(NCCc3ccccc3)n2)CC1 | ligand displacement | -3.49 |
| CCN(CC)c1ccc(C2Nc3ccc(C(=O)c4ccccc4)cc3NC3=C2C(=O)CC(C)(C)C3)cc1 (stereo not shown) | ligand displacement, radioligand | 1 |
